Reference: ChEMBL document CHEMBL1287779, “Indium(III) chloride catalyzed three-component coupling reaction: a novel synthesis of 2-substituted aryl(indolyl)kojic acid derivatives as potent antifungal and antibacterial agents” (2010)
Values after ≈ are worked out from the molar mass of the structure shown.

Legend:
Type in all cases: functional
Rhizopus arrhizus [1] = experiment: Antifungal activity against Rhizopus oryzae MTCC 262 assessed as zone of inhibition at 150 ug by agar well diffusion method; settings: read-out: IZ
Summary of the method: (§1)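 Agar well diffusion on potato dextrose agar. Plates were spread with 0.5 mL of a week-old culture of the test organism, and 6 mm wells were cut with a cork borer. Compounds were dissolved in DMSO at different concentrations and added to the wells, with controls included. Plates were held at 27 °C for 48 h, and inhibition zone diameters were read in mm. Three to four replicates per treatment.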

Diutina rugosa [2] = experiment: Antifungal activity against Candida rugosa NCIM 3462 assessed as zone of inhibition at 100 ug by agar well diffusion method; settings: read-out: IZ; summary of the method: as §1
Aspergillus niger [3] = experiment: Antifungal activity against Aspergillus niger MTCC 282 assessed as zone of inhibition at 100 ug by agar well diffusion method; settings: read-out: IZ; summary of the method: as §1
Escherichia coli = experiment: Antibacterial activity against Escherichia coli MTCC 443 by broth dilution method
Summary of the method: (§2)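 MIC determined by broth dilution following NCCL standards. Penicillin and streptomycin were tested in parallel under identical conditions.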

Candida albicans [4] = experiment: Antifungal activity against Candida albicans MTCC 227 assessed as zone of inhibition at 150 ug by agar well diffusion method; settings: read-out: IZ; summary of the method: as §1
Saccharomyces cerevisiae [5] = experiment: Antifungal activity against Saccharomyces cerevisiae MTCC 36 assessed as zone of inhibition at 150 ug by agar well diffusion method; settings: read-out: IZ; summary of the method: as §1
Aspergillus niger [6] = experiment: Antifungal activity against Aspergillus niger MTCC 282 assessed as zone of inhibition at 150 ug by agar well diffusion method; settings: read-out: IZ; summary of the method: as §1
Klebsiella pneumoniae = experiment: Antibacterial activity against Klebsiella pneumoniae MTCC 618 by broth dilution method; summary of the method: as §2
Saccharomyces cerevisiae [7] = experiment: Antifungal activity against Saccharomyces cerevisiae MTCC 36 assessed as zone of inhibition at 100 ug by agar well diffusion method; settings: read-out: IZ; summary of the method: as §1
Bacillus subtilis = experiment: Antibacterial activity against Bacillus subtilis MTCC 441 by broth dilution method; summary of the method: as §2
Rhizopus arrhizus [8] = experiment: Antifungal activity against Rhizopus oryzae MTCC 262 assessed as zone of inhibition at 100 ug by agar well diffusion method; settings: read-out: IZ; summary of the method: as §1
Pseudomonas aeruginosa = experiment: Antibacterial activity against Pseudomonas aeruginosa MTCC 741 by broth dilution method; summary of the method: as §2
Staphylococcus aureus = experiment: Antibacterial activity against Staphylococcus aureus MTCC 96 by broth dilution method; summary of the method: as §2
Candida albicans [9] = experiment: Antifungal activity against Candida albicans MTCC 227 assessed as zone of inhibition at 100 ug by agar well diffusion method; settings: read-out: IZ; summary of the method: as §1
[10] = test system: Staphylococcus epidermidis; experiment: Antibacterial activity against Staphylococcus epidermidis MTCC 2639 by broth dilution method; summary of the method: as §2
Diutina rugosa [11] = experiment: Antifungal activity against Candida rugosa NCIM 3462 assessed as zone of inhibition at 150 ug by agar well diffusion method; settings: read-out: IZ; summary of the method: as §1

Structure (SMILES)	zone of inhibition at 150 µg/disc (Rhizopus arrhizus [1]) [mm]	zone of inhibition at 100 µg/disc (Diutina rugosa [2]) [mm]	zone of inhibition at 100 µg/disc (Aspergillus niger [3]) [mm]	MIC (Escherichia coli) [mg/L]	zone of inhibition at 150 µg/disc (Candida albicans [4]) [mm]	zone of inhibition at 150 µg/disc (Saccharomyces cerevisiae [5]) [mm]	zone of inhibition at 150 µg/disc (Aspergillus niger [6]) [mm]	MIC (Klebsiella pneumoniae) [mg/L]	zone of inhibition at 100 µg/disc (Saccharomyces cerevisiae [7]) [mm]	MIC (Bacillus subtilis) [mg/L]	zone of inhibition at 100 µg/disc (Rhizopus arrhizus [8]) [mm]	MIC (Pseudomonas aeruginosa) [mg/L]	MIC (Staphylococcus aureus) [mg/L]	zone of inhibition at 100 µg/disc (Candida albicans [9]) [mm]	MIC [10] [mg/L]	zone of inhibition at 150 µg/disc (Diutina rugosa [11]) [mm]
Cc1[nH]c2ccccc2c1C(c1cccc(Oc2ccccc2)c1)c1oc(CO)cc(=O)c1O (stereo not given)	0	11	9	75 (≈ 165 µM)	14	14	14	75 (≈ 165 µM)	10	150 (≈ 331 µM)	0	75 (≈ 165 µM)	18.8 (≈ 41.3 µM)	9	150 (≈ 331 µM)	16
C[C@@H]1[C@H](O)[C@@H](C)/C=C/C=C/C=C/C=C/C=C/C=C/C=C/[C@H](O[C@@H]2O[C@H](C)[C@@H](O)[C@H](N)[C@@H]2O)C[C@@H]2O[C@](O)(C[C@@H](O)C[C@@H](O)[C@H](O)CC[C@@H](O)C[C@@H](O)CC(=O)O[C@H]1C)C[C@H](O)[C@H]2C(=O)O [AMPHOTERICIN B]	–	22	25	–	–	–	–	–	22	–	24	–	–	23.5	–	–
O=c1cc(CO)oc(C(c2ccccc2)c2c[nH]c3ccccc23)c1O (stereo not given)	0	6	10	150 (≈ 432 µM)	0	0	14	75 (≈ 216 µM)	0	150 (≈ 432 µM)	0	150 (≈ 432 µM)	150 (≈ 432 µM)	0	150 (≈ 432 µM)	9
COc1ccc(C(c2oc(CO)cc(=O)c2O)c2c[nH]c3ccc(Cl)cc23)cc1 (stereo not given)	0	0	14	4.68 (≈ 11.4 µM)	16	21	20	18.8 (≈ 45.5 µM)	16	150 (≈ 364 µM)	0	4.68 (≈ 11.4 µM)	2.34 (≈ 5.68 µM)	11	150 (≈ 364 µM)	0
Cc1[nH]c2ccccc2c1C(c1ccc(Cl)cc1)c1oc(CO)cc(=O)c1O (stereo not given)	10	0	8	18.8 (≈ 47.4 µM)	0	0	12	75 (≈ 189 µM)	0	150 (≈ 379 µM)	7	18.8 (≈ 47.4 µM)	37.5 (≈ 94.7 µM)	0	18.8 (≈ 47.4 µM)	0
CCC(c1oc(CO)cc(=O)c1O)c1c(-c2ccccc2)[nH]c2ccccc12 (stereo not given)	0	0	0	9.38 (≈ 25 µM)	0	20	0	75 (≈ 200 µM)	14	18.8 (≈ 49.9 µM)	0	37.5 (≈ 99.9 µM)	9.38 (≈ 25 µM)	0	18.8 (≈ 49.9 µM)	0
COc1ccc(C(c2oc(CO)cc(=O)c2O)c2c[nH]c3ccccc23)cc1 (stereo not given)	0	6	0	150 (≈ 397 µM)	0	0	0	75 (≈ 199 µM)	0	150 (≈ 397 µM)	0	75 (≈ 199 µM)	37.5 (≈ 99.4 µM)	0	18.8 (≈ 49.7 µM)	9
Cc1[nH]c2ccccc2c1C(c1ccc2ccccc2c1)c1oc(CO)cc(=O)c1O (stereo not given)	0	0	0	150 (≈ 365 µM)	0	0	0	150 (≈ 365 µM)	0	150 (≈ 365 µM)	0	150 (≈ 365 µM)	150 (≈ 365 µM)	0	150 (≈ 365 µM)	0
COc1ccc(C(c2oc(CO)cc(=O)c2O)c2c(-c3ccccc3)[nH]c3ccccc23)cc1 (stereo not given)	0	10	10	75 (≈ 165 µM)	12	14	14	150 (≈ 331 µM)	9	150 (≈ 331 µM)	0	75 (≈ 165 µM)	37.5 (≈ 82.7 µM)	9	150 (≈ 331 µM)	14
COc1cc(C(c2oc(CO)cc(=O)c2O)c2c(C)[nH]c3ccccc23)ccc1O (stereo not given)	0	0	0	150 (≈ 368 µM)	0	0	0	150 (≈ 368 µM)	0	150 (≈ 368 µM)	0	150 (≈ 368 µM)	150 (≈ 368 µM)	0	150 (≈ 368 µM)	0
CN[C@@H]1[C@H](O[C@H]2[C@H](O[C@H]3[C@H](O)[C@@H](O)[C@H](N=C(N)N)[C@@H](O)[C@@H]3N=C(N)N)O[C@@H](C)[C@]2(O)C=O)O[C@@H](CO)[C@H](O)[C@H]1O [STREPTOMYCIN]	–	–	–	6.25 (≈ 10.7 µM)	–	–	–	3.12 (≈ 5.37 µM)	–	6.25 (≈ 10.7 µM)	–	1.56 (≈ 2.69 µM)	6.25 (≈ 10.7 µM)	–	3.12 (≈ 5.37 µM)	–
O=c1cc(CO)oc(C(c2ccccc2O)c2c(-c3ccccc3)[nH]c3ccccc23)c1O (stereo not given)	0	0	0	37.5 (≈ 85.3 µM)	14	16	0	75 (≈ 171 µM)	12	150 (≈ 341 µM)	0	18.8 (≈ 42.7 µM)	4.68 (≈ 10.6 µM)	10	150 (≈ 341 µM)	0
O=c1cc(CO)oc(C(c2cccc(Oc3ccccc3)c2)c2c[nH]c3ccccc23)c1O (stereo not given)	10	13	11	75 (≈ 171 µM)	19	19	16	75 (≈ 171 µM)	14	150 (≈ 341 µM)	7	75 (≈ 171 µM)	37.5 (≈ 85.3 µM)	14	18.8 (≈ 42.7 µM)	18
COc1ccc(C(c2oc(CO)cc(=O)c2O)c2c[nH]c3ccc(Br)cc23)cc1 (stereo not given)	0	13	12	37.5 (≈ 82.2 µM)	18	16	18	75 (≈ 164 µM)	10	150 (≈ 329 µM)	0	37.5 (≈ 82.2 µM)	18.8 (≈ 41.1 µM)	13	18.8 (≈ 41.1 µM)	19
COc1ccc(C(c2oc(CO)cc(=O)c2O)c2c(C)[nH]c3ccccc23)cc1 (stereo not given)	0	0	0	150 (≈ 383 µM)	0	0	0	150 (≈ 383 µM)	0	150 (≈ 383 µM)	0	150 (≈ 383 µM)	150 (≈ 383 µM)	0	150 (≈ 383 µM)	0
CC1(C)S[C@@H]2[C@H](NC(=O)Cc3ccccc3)C(=O)N2[C@H]1C(=O)O [PENICILLIN G]	–	–	–	12.5 (≈ 37.4 µM)	–	–	–	6.25 (≈ 18.7 µM)	–	1.56 (≈ 4.67 µM)	–	12.5 (≈ 37.4 µM)	1.56 (≈ 4.67 µM)	–	3.12 (≈ 9.35 µM)	–
